Compound activity from PubChem BioAssay.
procasp7 counter: counter-screen: procaspase-7 (human) activation; recombinant procaspase-7, Ac-DEVD-pNA absorbance 405 nm; D23A/D198A/D206A triple mutant, cannot self-cleave; scale: DMSO 0, 5 µM enzyme 100; activation, % at 8.5 µM; actives 0.093% (n = 330,000); AID 463210;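 active = percent activation above the screen-wide mean plus 3 SD, cut at about 25% in these data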
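Replicates: singlicate. Assay system: Procaspase-7 triple mutant (PC-7 D3A). Signal: 405 nm absorbance of p-nitroaniline. Times: 1 h preincubation, 2 h reaction. Buffer or medium: Zinc-free HEPES pH 7.4 with 300 mM NaCl, 0.01% Triton X-100. Also added: DEVD-pNA substrate. Benchmarks: DMSO wells as 0%, DMSO with 5 µM added PC-7 as 100%.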
proCasp3 act: procaspase-3 (human) activation. P42574. recombinant procaspase-3 D3A, Ac-DEVD-pNA absorbance 405 nm. activation, % at 8.5 µM. actives 0.11% (n = 330,000). AID 463141;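 active = activation above the mean of all tested compounds plus 3 SD, cut at about 21% in these data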;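 also: 0% = DMSO alone and 100% = DMSO wells spiked with extra 5 µM PC-3 D3A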
Target sequence (P42574 whole entry D9A/D28A/D175A): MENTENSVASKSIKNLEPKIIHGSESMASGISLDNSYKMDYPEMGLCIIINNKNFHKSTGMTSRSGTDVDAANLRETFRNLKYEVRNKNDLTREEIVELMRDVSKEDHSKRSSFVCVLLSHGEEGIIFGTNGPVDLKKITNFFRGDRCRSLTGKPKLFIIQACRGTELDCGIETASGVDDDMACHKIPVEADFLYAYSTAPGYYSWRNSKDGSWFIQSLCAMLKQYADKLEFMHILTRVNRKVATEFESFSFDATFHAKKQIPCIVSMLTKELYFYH
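Test system: Procaspase-3 D3A mutant; medium: Zinc-free HEPES/NaCl buffer with 0.01% Triton X-100 at pH 7.4; reagent: DEVD-pNA substrate; doses: one concentration, 8.5 µM nominal, 0.8% DMSO; times: 1 h preincubation plus 2 h reaction at 25 °C; signal: Epi-absorbance at 405 nm of released p-nitroaniline, 0 and 120 min; replicates: singlicate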
EBNA-1 inh: blocks EBNA-1 binding to DNA; actives 0.34% (n = 300,000); EBNA-1 DNA binding, fluorescence polarization; inhibition, % at 14.8 µM; in the data active = inhibition above about 28%
ZTA counter: ZTA (EBV) inhibition in EBNA-1 counter-screen | P03206 | ZTA-DNA binding, fluorescence polarization | inhibition, % at 11 µM | actives 0.15% (n = 320,000) | AID 2234; in the data active = inhibition above about 33%
GSTO1 counter: counter-screen for RBBP9 inhibitors: inhibitors of human GSTO1; P78417; recombinant GSTO1, activity-based probe fluorescence polarization; inhibition, % at 5.96 µM; actives 1.1% (n = 300,000); AID 1974;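 active = inhibition above the campaign mean inhibition plus 3 SD, cut at about 35% in these data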;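 also: 0% = GSTO1-1 with DMSO and 100% = wells lacking GSTO1-1 enzyme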
Apaf1 inhib: human Apaf-1 inhibition; O14727; reconstituted apoptosome caspase-3 activity, DEVD-Rh110 fluorescence; inhibition, % at 20 µM; actives 0.71% (n = 330,000); AID 489030; active = inhibition of at least 40% at 20 µM;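 also: plate controls were DMSO wells for no effect and DEVD-CHO caspase inhibitor wells for full effect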
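Material: reconstituted apoptosome with Apaf-1, cytochrome c, caspase-9, procaspase-3, dATP; medium: pH 7.5 Hepes buffer with CHAPS, BSA, DTT; also added: cytochrome c and DEVD-Rh110 substrate; timing: 30 min plus 50 min, RT; signal: Rh110 fluorescence intensity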
Apaf-1 inh conf: confirmation of Apaf-1 inhibitors; shares compounds with Apaf1 inhib; reconstituted apoptosome, caspase-3 DEVD-Rh110 fluorescence; inhibition, % at 20 µM; actives 25% (n = 1,800); AID 504614;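 active = mean inhibition of at least 40% at 20 µM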;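 also: plate controls were DMSO wells for no effect and DEVD-CHO caspase inhibitor control wells for full effect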
Rh110 quench: counter-screen for Apaf-1 inhibitors: fluorescence interference | shares compounds with Apaf1 inhib | activation (fluorescence interference), % at 20 µM | 1,800 tested, under 10 active | Rh110 fluorescence interference, quenched caspase reaction;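 active = signal rise of 40% or more at 20 µM, treated as a fluorescence artifact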
Apaf1 inh interf: Apaf-1 inhibitor counter-screen fluorescence artifact. fluorescence interference counterscreen, Apaf-1 assay format. AID 588538. IC50, µM. 460 tested, under 10 active. shares compounds with Apaf1 inhib; call rule not given here
* hit, by the source's call; / = not tested or not shown. A selection: hits, their analogues and other compounds. The true share with any hit is near 1.8%.

SMILES | procasp7 counter | proCasp3 act | EBNA-1 inh | ZTA counter | GSTO1 counter | Apaf1 inhib | Apaf-1 inh conf | Rh110 quench | others
O=[N+]([O-])c1ccccc1-c1cc(-c2ccccc2)cc(-c2ccccc2)[n+]1Cc1ccccc1Cl | -1 | 6 | -9 | -35 | 2 | 53* | 20 | 9
O=[N+]([O-])c1ccc(NC2CCCC2)c2ccncc12 | -3 | -1 | -15 | 5 | 2 | 42* | 15 | 2
Cn1c(=O)[nH]c2nncnc2c1=O | -4 | -2 | 7 | 7 | 29 | 68* | 68* | -2 | Apaf1 inh interf=>100
C/C(=N\N1CCCCCC1)c1c(O)n(C2CCCCC2)c(=O)[nH]c1=O | -2 | 0 | -2 | -6 | 6 | 5 | / | /
CCOc1ccccc1N1C(=O)CC(=O)NC1=O | -21 | -11 | 1 | 8 | 5 | 8 | / | /
CCCCNC(=O)c1c(N)n(Cc2ccc3c(c2)OCO3)c2nc3ccccc3nc12 | -27 | -8 | 10 | 8 | 20 | 95* | 31 | 5
COc1ccc2c3c1OC1C(=O)CC[C@@]4(O)[C@@H](C2)N(CC2CC2)CC[C@]314 (stereo partly drawn) | 7 | 2 | / | / | / | -5 | / | /
O=C(N/N=C/c1c(O)n(-c2cccc3ccccc23)c(=O)[nH]c1=O)c1ccncc1 | -5 | -9 | -9 | -5 | 6 | 4 | / | /
O=[N+]([O-])c1ccc(NC2CCN(Cc3ccccc3)CC2)c2ccncc12 | -1 | 1 | 14 | 1 | -2 | 74* | 21 | 9
CCC(C)N1C(=O)NC(=O)C2(Cc3c(ccc4ccccc34)N(C)C2)C1=O (stereo not drawn) | -18 | -13 | 6 | 5 | 19 | 65* | 30 | 4
O=c1[nH]c(=S)n(-c2ccccc2F)c(O)c1C=NCCN1CCNCC1 | -5 | 7 | 1 | -16 | 1 | 8 | / | /
